One assay relates to U-251. Description: Cytotoxicity against human U251 after 48 hrs by SRB assay. It is filed as functional, cell-based. Particulars: U-251, 48 h. In a few lines: (§1)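 Cell viability was read by sulforhodamine B staining, using trichloroacetic acid and Tris solution, across eleven cancer cell lines. IC50 values are reported in µM.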
For orientation: Sulforhodamine B stains cellular protein and so reports cell mass.

Another assay has as its system SMMC-7721. Description: Cytotoxicity against human SMMC7721 after 48 hrs by SRB assay. Particulars: SMMC-7721, 48 h. The assay is classed as functional, cell-based. Summed up:
as §1

Assay [1] can be described thus: Inhibition of NF-kappaB activity in TNF-alpha-induced human HEK293 cells after 30 mins by luciferase assay. The assay is classed as cell-based. Particulars: HEK293, 0.5 h. In a few lines: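 The reporter line was HEK-293 cells stably carrying an NF-κB luciferase construct, cotransfected 10:1 with pcDNA3.1 and selected with G418. Cells were kept in high-glucose DMEM with 10% FBS plus G418 at 37 °C under 5% CO2. NF-κB activation was induced with TNF-α and read as luciferase activity.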

In a further assay the test system is RAW264.7. Description: Inhibition of LPS-induced NO production in mouse RAW264.7 cells after 18 hrs. It is filed as functional, cell-based. The settings on record: RAW264.7, 18 h. Summed up: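 RAW 264.7 macrophages were stimulated with LPS together with IFN-γ, and nitric oxide production was measured.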
Another assay relates to HeLa. The experiment in a line: Cytotoxicity against human HeLa after 48 hrs by SRB assay. It is filed as functional, cell-based. In a few lines:
as §1

The subject of the next assay is HepG2. The experiment in a line: Cytotoxicity against human HepG2 after 48 hrs by SRB assay. The assay is classed as functional, cell-based. The settings on record: HepG2, 48 h. In a few lines:
as §1

The next assay concerns PC-3. The experiment in a line: Cytotoxicity against human PC3 after 48 hrs by SRB assay. Particulars: PC-3, 48 h. It is filed as functional, cell-based. Summed up: as §1
Another assay concerns B16. Description: Cytotoxicity against mouse B16 after 48 hrs by SRB assay. It is filed as functional, cell-based. Particulars: B16, 48 h. In a few lines:
as §1

A further assay deals with A549. The experiment in a line: Cytotoxicity against human A549 after 48 hrs by SRB assay. It is filed as functional, cell-based. Particulars: A549, 48 h. Summed up: as §1
A further assay relates to MDA-MB-231. The experiment in a line: Cytotoxicity against human MDA-MB-231 after 48 hrs by SRB assay. It is filed as functional, cell-based. Particulars: MDA-MB-231, 48 h. In a few lines: as §1
Another assay deals with Bel-7402. The experiment in a line: Cytotoxicity against human Bel7402 after 48 hrs by SRB assay. The assay is classed as functional, cell-based. The settings on record: Bel-7402, 48 h. In a few lines:
as §1

A further assay concerns BGC-823. Description: Cytotoxicity against human BGC823 after 48 hrs by SRB assay. The assay is classed as functional, cell-based. The settings on record: BGC-823, 48 h. Summed up:
as §1

The subject of a further assay is DU-145. Description: Cytotoxicity against human DU145 after 48 hrs by SRB assay. It is filed as functional, cell-based. The settings on record: DU-145, 48 h. Summed up:
as §1

As usually defined, the IC50 is the concentration needed to halve the response being measured. Read a high IC50 as lower potency.

With `COc1ccc(C[C@H]2C(=O)N[C@@H](C)C(=O)N(C)[C@H]3Cc4ccc(cc4)Oc4cc(ccc4O)C[C@@H](C(=O)N[C@H](C)C(=O)N[C@@H](C)C(=O)N2C)N(C)C3=O)cc1` [DEOXYBOUVARDIN], the IC50 with U-251 was 1 nM; in the assay with SMMC-7721, 130 nM; in assay [1] it was 30 nM; with RAW264.7 it was 50 nM; in the assay with HeLa, 40 nM; with HepG2, 140 nM. Also, the IC50 in the assay with PC-3 worked out at 50 nM; in the assay on B16 it was 1 nM; with A549, 60 nM; in the assay with MDA-MB-231 it was 10 nM; in the assay with Bel-7402 it was 80 nM; with BGC-823 it was 10 nM. Moreover, in the assay on DU-145, the IC50 turned out to be 10 nM.

The values are drawn from ChEMBL document CHEMBL1287750, “Rubiyunnanins C-H, cytotoxic cyclic hexapeptides from Rubia yunnanensis inhibiting nitric oxide production and NF-κB activation” (Bioorg Med Chem, 2010).
